Assay results taken from ChEMBL document CHEMBL1687872, “Synthesis, molecular docking and binding studies of selective serotonin transporter inhibitors” (Eur J Med Chem, 2011).

What was measured:
[1] = Displacement of [3H]-paroxetine from SERT in rabbit cortical membrane; format: cell membranes, Oryctolagus cuniculus
Procedure, shortened: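 Competition against [3H]paroxetine (Kd 56.00 pM) on rabbit frontal cortex membranes, in duplicate, at least seven test concentrations from ethanol stocks diluted in Tris-HCl saline buffer; filtration and scintillation counting; Ki calculated by Cheng-Prusoff, mean ± s.e.m. of three independent experiments.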

[2] = Displacement of [3H]-Nisoxetine from NET in rabbit cortical membrane; format: cell membranes, Oryctolagus cuniculus
[3] = Displacement of [3H]-WIN 35,428 from DAT in rabbit striatal membrane; format: cell membranes, Oryctolagus cuniculus, Striatum
Procedure, shortened: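 Rabbit striatal membranes (0.2 mg protein) in 50 mM Tris-HCl pH 7.4, 120 mM NaCl, 5 mM KCl with 0.5–2 nM [3H]WIN 35,428 (Kd 6.1 nM), 2 h at 4 °C; dopamine defines nonspecific binding; filtration over polyethylenimine-soaked GF/C filters, scintillation counting; ≥7 concentrations; Ki via Cheng-Prusoff, mean ± s.e.m. of three experiments in duplicate.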

[4] = organism: Oryctolagus cuniculus; assay: Ratio of Ki for NET in rabbit cortical membrane to Ki for SERT in rabbit cortical membrane; format: cell membranes
Procedure, shortened: (§1)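 Ratio of the radioligand-binding Ki values from rabbit membranes: DAT ([3H]WIN 35,428, striatum) or NET ([3H]nisoxetine, cortex) Ki divided by SERT ([3H]paroxetine, cortex) Ki.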

[5] = organism: Oryctolagus cuniculus; assay: Ratio of Ki for DAT in rabbit striatal membrane to Ki for SERT in rabbit cortical membrane; format: cell membranes; procedure, shortened: as §1

| SMILES | Ki [1] [nM] | Ki [2] [nM] | Ki [3] [nM] | Ratio Ki [4] | Ratio Ki [5] |
| --- | --- | --- | --- | --- | --- |
| Fc1ccc(CO/N=C2/CNCCC2c2ccc(C(F)(F)F)cc2)cc1 (configuration not stated) | 96.8 | 9300 | > 100000 | 96 | > 1000 |
| Fc1ccc(CO/N=C2/CNCCC2c2ccc(F)cc2)cc1 (racemic) | 28.7 | 13400 | 9460 | 466 | 329 |
| Fc1ccc(CO/N=C2\CNCCC2c2ccc(F)cc2)cc1 (racemic) | 306 | – | 3190 | – | 10 |
| Fc1ccc(C2CCNC/C2=N/OCc2ccc(C(F)(F)F)cc2)cc1 (racemic) | 98.4 | 19500 | > 100000 | 198 | > 1000 |
| Fc1ccc(C2CCNC/C2=N\OCc2ccc(C(F)(F)F)cc2)cc1 (racemic) | 139 | – | 6200 | – | 45 |
| Fc1ccc(C2CCNC/C2=N/OCc2ccccc2Cl)cc1 (racemic) | 22.6 | 11200 | 12900 | 496 | 571 |
| Fc1ccc(C2CCNC/C2=N\OCc2ccccc2Cl)cc1 (racemic) | 81.1 | – | 3800 | – | 47 |
| Fc1ccc(CO/N=C2\CNCCC2c2ccc(C(F)(F)F)cc2)cc1 (racemic) | 396 | – | 2800 | – | 7 |
| FC(F)(F)c1ccc(C2CCNC/C2=N/OCc2ccccc2Cl)cc1 (racemic) | 10.3 | 10000 | > 100000 | 972 | > 9000 |
| FC(F)(F)c1ccc(C2CCNC/C2=N\OCc2ccccc2Cl)cc1 (racemic) | 96.6 | – | 4200 | – | 43 |
| CNCCC(Oc1ccccc1OC)c1ccccc1 (configuration not stated) [NISOXETINE] | – | 3.5 | – | – | – |
| Fc1ccc([C@@H]2CCNC[C@H]2COc2ccc3c(c2)OCO3)cc1 [PAROXETINE] | 0.31 | 80 | 769 | 258 | 2480 |
| CNCC[C@@H](Oc1ccc(C(F)(F)F)cc1)c1ccccc1 [R-FLUOXETINE] | 5.8 | 609 | 4000 | 105 | 670 |
| Fc1ccc(C(OCCN2CCN(CCCc3ccccc3)CC2)c2ccc(F)cc2)cc1 [VANOXERINE] | – | – | 1.5 | – | – |
